Assays:
[1] = ITC: binding
Method in brief: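 25 × 10 μl injections of 50 μM full-length BclXL into a cell of 2 mM TOCL/DHPC bicelles (1:4 molar ratio, stirred 2 h at 37 °C in buffer). 25 °C; 50 mM buffer (acetate pH 4 to CAPS pH 10) with 100 mM NaCl, 1 mM EDTA and 5 mM β-mercaptoethanol. Buffer-titration heats subtracted. Kd and ΔH from a one-site fit; TΔS = ΔH − ΔG. ≥3 repeats.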

[2] = Analytical light scattering; assay type: physicochemical; settings: for Mw (weighted-average molar mass): Superdex 200, 10°C; for P (population of species): integration of elution peak
Method in brief: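 Full-length His-tagged human BclXL, 50 μM starting concentration, run on Superdex 200 SEC at 1 ml/min and 10 °C in 50 mM buffer (pH 4–10) with 100 mM NaCl, 1 mM EDTA and 5 mM β-mercaptoethanol. Inline triple-angle SLS, 90° DLS and refractive-index concentration detection. Mw, Mn and Rg from Zimm treatment; Rh from autocorrelation fit. Errors one SD, ≥3 independent runs.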

[3] = Far-UV CD of BclXL; assay type: physicochemical; settings: 5μM BclXL, 25°C
Method in brief: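 Far-UV spectra of 5 μM full-length human BclXL in 50 mM acetate (pH 4), phosphate (pH 6), Tris (pH 8) or CAPS (pH 10). 25 °C; 2-mm quartz cuvette; 190–250 nm; 2-nm slit; 10 nm/min scan. Buffer reference spectra subtracted. At least three repeats.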

[4] = Steady-state intrinsic tryptophan fluorescence of BclXL; assay type: physicochemical; settings: 5μM BclXL, excitation 290nm, 25 °C
Method in brief: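 Tryptophan emission of 5 μM full-length human BclXL (N-His, E. coli-expressed) alone in 50 mM acetate pH 4, phosphate pH 6, Tris pH 8 or CAPS pH 10. 25 °C, 10-mm cuvette; excitation 290 nm; emission scanned 300–500 nm; 2.5-nm bandwidths. Spectra corrected against buffer reference. At least three repeats.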

[5] = Acrylamide quenching of BclXL intrinsic fluorescence; assay type: physicochemical; settings: 5μM BclXL, excess acrylamide, 25 °C
Method in brief: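 Intrinsic fluorescence quenching: 5 μM His-tagged full-length human BclXL with excess acrylamide in 50 mM acetate (pH 4), phosphate (pH 6), Tris (pH 8) or CAPS (pH 10). 25 °C, 10-mm cuvette; excitation 290 nm; emission 300–500 nm; 2.5-nm bandwidths. […] Q = (Φo−Φ)/Φo × 100% from integrated spectral areas. At least three repeats.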

[6] = Near-UV CD of BclXL; assay type: physicochemical; settings: 30μM BclXL, 25°C
Method in brief: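 Near-UV spectra recorded on 30 μM His-tagged full-length human BclXL in 50 mM acetate pH 4, phosphate pH 6, Tris pH 8 or CAPS pH 10. 25 °C; 10-mm quartz cuvette; 260–340 nm; 2-nm slit; 10 nm/min. Spectra normalized against buffer references. At least three repeats.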

[7] = Dimer, pH 6, ± SD, n at least 3
[8] = Dimer, pH 8, ± SD, n at least 3
[9] = Dimer, pH 10, ± SD, n at least 3
[10] = Megamer, pH 4, ± SD, n at least 3
[11] = Monomer, pH 6, ± SD, n at least 3
[12] = Monomer, pH 8, ± SD, n at least 3
[13] = Multimer, pH 6, ± SD, n at least 3
[14] = Multimer, pH 8, ± SD, n at least 3
[15] = Multimer, pH 10, ± SD, n at least 3
[16] = Polymer, pH 6, ± SD, n at least 3
[17] = Polymer, pH 8, ± SD, n at least 3
[18] = Polymer, pH 10, ± SD, n at least 3

Substance: full-length BclXL: Full-length human BclXL (residues 1-233), N-terminal His-tag, expressed in Escherichia coli
- TΔS ([1]; pH 4, acetate, 25 °C, TΔS=ΔH-ΔG, ± SD, n at least 3): -53.73 ± 4.1 kcal/mol
- ΔH ([1]; pH 4, acetate, 25 °C, ± SD, n at least 3): -63.00 ± 4.2 kcal/mol
- ΔG ([1]; pH 4, acetate, 25 °C, ΔG=RTlnKd, ± SD, n at least 3): -9.26 ± 0.1 kcal/mol
- binding to TOCL/DHPC bicelles, in words ([1]; pH 4-10): only under acidic conditions
- Mw (weighted-average molar mass) ([2]; Dimer, pH 6, phosphate, 50μM loaded, ± SD, n at least 3): 61 ± 3 kD
- P (population of species) ([2]; Dimer, pH 6): 11%
- Mn (number-average molar mass) [2, 7]: 59 ± 2 kD
- Mw/Mn [2, 7]: 1.02 ± 0.01
- Rh (weighted-average hydrodynamic radius) [2, 7]: 49 ± 4 Å
- Mw (weighted-average molar mass) ([2]; Dimer, pH 8, Tris, 50μM loaded, ± SD, n at least 3): 62 ± 4 kD
- P (population of species) ([2]; Dimer, pH 8): 5%
- Mn (number-average molar mass) [2, 8]: 61 ± 2 kD
- Mw/Mn [2, 8]: 1.01 ± 0.01
- Rh (weighted-average hydrodynamic radius) [2, 8]: 48 ± 2 Å
- Mw (weighted-average molar mass) ([2]; Dimer, pH 10, CAPS, 50μM loaded, ± SD, n at least 3): 61 ± 3 kD
- P (population of species) ([2]; Dimer, pH 10): 5%
- Mn (number-average molar mass) [2, 9]: 60 ± 3 kD
- Mw/Mn [2, 9]: 1.02 ± 0.01
- Rh (weighted-average hydrodynamic radius) [2, 9]: 49 ± 3 Å
- Mw (weighted-average molar mass) ([2]; Megamer, pH 4, acetate, 50μM loaded, ± SD, n at least 3): 33805 ± 2821 kD
- Mn (number-average molar mass) ([2]; Megamer, pH 4, 50μM loaded, 10°C, ± SD, n at least 3): 33085 ± 2623 kD
- P (population of species) ([2]; Megamer, pH 4): 100%
- Mw/Mn [2, 10]: 1.02 ± 0.01
- Rg (weighted-average radius of gyration) [2, 10]: 783 ± 86 Å
- Rg/Rh [2, 10]: 2.40 ± 0.16
- Rh (weighted-average hydrodynamic radius) [2, 10]: 324 ± 23 Å
- Mw (weighted-average molar mass) ([2]; Monomer, pH 6, phosphate, 50μM loaded, ± SD, n at least 3): 32 ± 2 kD
- P (population of species) ([2]; Monomer, pH 6): 31%
- Mn (number-average molar mass) [2, 11]: 31 ± 2 kD
- Mw/Mn [2, 11]: 1.01 ± 0.01
- Rh (weighted-average hydrodynamic radius) [2, 11]: 26 ± 1 Å
- Mw (weighted-average molar mass) ([2]; Monomer, pH 8, Tris, 50μM loaded, ± SD, n at least 3): 31 ± 1 kD
- P (population of species) ([2]; Monomer, pH 8): 7%
- Mn (number-average molar mass) [2, 12]: 30 ± 2 kD
- Mw/Mn [2, 12]: 1.00 ± 0.00
- Rh (weighted-average hydrodynamic radius) [2, 12]: 34 ± 2 Å
- Mw (weighted-average molar mass) ([2]; Monomer, pH 10, CAPS, 50μM loaded, ± SD, n at least 3): 31 ± 2 kD
- P (population of species) ([2]; Monomer, pH 10): 9%
- Mw (weighted-average molar mass) ([2]; Multimer, pH 6, phosphate, 50μM loaded, ± SD, n at least 3): 595 ± 45 kD
- P (population of species) ([2]; Multimer, pH 6): 37%
- Mn (number-average molar mass) [2, 13]: 577 ± 39 kD
- Mw/Mn [2, 13]: 1.03 ± 0.02
- Rg (weighted-average radius of gyration) [2, 13]: 141 ± 5 Å
- Rg/Rh [2, 13]: 1.47 ± 0.02
- Rh (weighted-average hydrodynamic radius) [2, 13]: 95 ± 3 Å
- Mw (weighted-average molar mass) ([2]; Multimer, pH 8, Tris, 50μM loaded, ± SD, n at least 3): 364 ± 32 kD
- P (population of species) ([2]; Multimer, pH 8): 51%
- Mn (number-average molar mass) [2, 14]: 325 ± 33 kD
- Mw/Mn [2, 14]: 1.11 ± 0.01
- Rg (weighted-average radius of gyration) [2, 14]: 98 ± 4 Å
- Rg/Rh [2, 14]: 1.08 ± 0.02
- Rh (weighted-average hydrodynamic radius) [2, 14]: 90 ± 2 Å
- Mw (weighted-average molar mass) ([2]; Multimer, pH 10, CAPS, 50μM loaded, ± SD, n at least 3): 461 ± 21 kD
- P (population of species) ([2]; Multimer, pH 10): 50%
- Mn (number-average molar mass) [2, 15]: 448 ± 23 kD
- Mw/Mn [2, 15]: 1.03 ± 0.01
- Rg (weighted-average radius of gyration) [2, 15]: 131 ± 5 Å
- Rg/Rh [2, 15]: 1.21 ± 0.01
- Rh (weighted-average hydrodynamic radius) [2, 15]: 108 ± 4 Å
- Mw (weighted-average molar mass) ([2]; Polymer, pH 6, phosphate, 50μM loaded, ± SD, n at least 3): 3521 ± 292 kD
- P (population of species) ([2]; Polymer, pH 6): 21%
- Mn (number-average molar mass) [2, 16]: 3101 ± 201 kD
- Mw/Mn [2, 16]: 1.13 ± 0.03
- Rg (weighted-average radius of gyration) [2, 16]: 230 ± 12 Å
- Rg/Rh [2, 16]: 1.22 ± 0.02
- Rh (weighted-average hydrodynamic radius) [2, 16]: 187 ± 9 Å
- Mw (weighted-average molar mass) ([2]; Polymer, pH 8, Tris, 50μM loaded, ± SD, n at least 3): 3729 ± 246 kD
- P (population of species) ([2]; Polymer, pH 8): 37%
- Mn (number-average molar mass) [2, 17]: 3226 ± 236 kD
- Mw/Mn [2, 17]: 1.15 ± 0.02
- Rg (weighted-average radius of gyration) [2, 17]: 218 ± 12 Å
- Rg/Rh [2, 17]: 1.15 ± 0.03
- Rh (weighted-average hydrodynamic radius) [2, 17]: 188 ± 11 Å
- Mw (weighted-average molar mass) ([2]; Polymer, pH 10, CAPS, 50μM loaded, ± SD, n at least 3): 3189 ± 229 kD
- P (population of species) ([2]; Polymer, pH 10): 36%
- Mn (number-average molar mass) [2, 18]: 3018 ± 212 kD
- Mw/Mn [2, 18]: 1.06 ± 0.02
- Rg (weighted-average radius of gyration) [2, 18]: 232 ± 13 Å
- Rg/Rh [2, 18]: 1.14 ± 0.02
- Rh (weighted-average hydrodynamic radius) [2, 18]: 202 ± 7 Å
- mass of megamer ([2]; acidic conditions (pH 4)): ~ 34,000 kD
- monomeric units in megadalton oligomer ([2]; acidic conditions (pH 4)): more than 1000 monomeric units
- Mw/Mn ([2]; megadalton oligomer, pH 4, text): < 1.05
- Mw/Mn ([2]; monomeric and dimeric forms): < 1.05
- Rg/Rh ([2]; multimer and polymer): > 1.05
- mass of monomer ([2]; pH 6 and higher): ~ 31 kD
- intensity of far-UV spectrum ([3]; pH 4-10): steadily increases with increasing pH
- far-UV CD band, first ([3]; all pH conditions): around 208 nm
- far-UV CD band, second ([3]; all pH conditions): ~222 nm
- intrinsic fluorescence vs pH ([4]; pH 4, 6, 8, 10): drops as the pH changes from 4 to 6, it undergoes substantial enhancement at pH 8 only to drop again at pH 10
- tryptophan emission maximum ([4]; pH-independent): around 338 nm
- fluorescence quenching by acrylamide vs pH [5]: optimal quenching occurs at pH 6
- near-UV CD signal ([6]; acidic pH (pH 4)): substantially attenuated
- near-UV CD signal ([6]; alkaline conditions (pH 8 and 10)): also attenuated
- near-UV CD signal ([6]; pH 6): strong near-UV CD signal

Reference: paper PMC3483416 (Archives of biochemistry and biophysics, 2012)
